Tests used:
Cathepsin B = Cathepsin B (Homo sapiens, UniProt P07858); test: Inhibition of human liver Cathepsin B using Z-Arg-Arg-aminomethylcoumarin as substrate incubated for 5 mins prior to substrate addition measured for 5 mins by fluorometric analysis
How it was run: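 Assay run with 2% DMSO in the well and a five-minute pre-incubation before substrate. Substrate was used at 60 µM. Activity is reported as IC₅₀ (nM).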

Procathepsin L = Procathepsin L (Homo sapiens, UniProt P07711); test: Inhibition of human liver Cathepsin L using Z-Phe-Arg-aminomethylcoumarin as substrate incubated for 5 mins prior to substrate addition measured for 5 mins by fluorometric analysis
Procathepsin L, sequence (P07711 whole entry): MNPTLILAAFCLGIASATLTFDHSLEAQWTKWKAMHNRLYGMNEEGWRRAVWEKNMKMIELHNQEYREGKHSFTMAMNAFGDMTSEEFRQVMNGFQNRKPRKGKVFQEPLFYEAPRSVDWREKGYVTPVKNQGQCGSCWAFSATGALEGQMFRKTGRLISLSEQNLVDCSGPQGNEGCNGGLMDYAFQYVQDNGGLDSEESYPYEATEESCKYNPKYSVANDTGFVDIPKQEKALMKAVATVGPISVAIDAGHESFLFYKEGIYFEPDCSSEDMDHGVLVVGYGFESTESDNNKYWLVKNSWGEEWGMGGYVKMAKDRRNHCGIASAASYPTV
How it was run: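 Assay run with 2% DMSO in the well and a five-minute pre-incubation before substrate. Substrate was used at 50 µM. Activity is reported as IC₅₀ (nM).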

Homo sapiens = species on record: Homo sapiens; test: Selectivity ratio of IC50 for human liver Cathepsin B to IC50 for human liver Cathepsin L

N=C(N)N/N=C1\CCS(=O)(=O)c2ccc([N+](=O)[O-])cc21
IC50 (Cathepsin B): > 10 µM | IC50 (Procathepsin L): > 10 µM

NC(=S)N/N=C1\CCCc2c(O)cccc21
IC50 (Cathepsin B): > 10 µM | IC50 (Procathepsin L): > 10 µM

NC(=S)N/N=C1\CCN([N+](=O)[O-])c2ccccc21
IC50 (Cathepsin B): > 10 µM | IC50 (Procathepsin L): > 10 µM

CS(=O)(=O)c1ccc2c(c1)/C(=N/NC(N)=S)CCS2(=O)=O
IC50 (Cathepsin B): > 10 µM | IC50 (Procathepsin L): > 10 µM

NC(=S)N/N=C1\CCN([N+](=O)[O-])c2ccc([N+](=O)[O-])cc21
Ratio IC50 (Homo sapiens): > 20 | IC50 (Cathepsin B): > 10 µM | IC50 (Procathepsin L): 0.228 µM

NC(=S)N/N=C1\CC[S+]([O-])c2ccc([N+](=O)[O-])cc21 (configuration not stated)
Ratio IC50 (Homo sapiens): > 5.7 | IC50 (Cathepsin B): > 10 µM | IC50 (Procathepsin L): 1.74 µM

NC(=S)N/N=C1\CC(Nc2ccccc2)c2ccc(Br)cc21 (configuration not stated)
IC50 (Cathepsin B): > 10 µM | IC50 (Procathepsin L): > 10 µM

NC(=S)N/N=C1\CCNc2c1cc([N+](=O)[O-])cc2[N+](=O)[O-]
Ratio IC50 (Homo sapiens): > 20 | IC50 (Cathepsin B): > 10 µM | IC50 (Procathepsin L): 0.338 µM

NC(=S)N/N=C1\CCc2ccc(Br)cc21
IC50 (Cathepsin B): > 10 µM | IC50 (Procathepsin L): > 10 µM

NC(=S)N/N=C1\CCOc2ccc(Cl)cc21
Ratio IC50 (Homo sapiens): > 20 | IC50 (Cathepsin B): > 10 µM | IC50 (Procathepsin L): 0.369 µM

NC(=S)N/N=C1\CCCS(=O)(=O)c2ccc([N+](=O)[O-])cc21
IC50 (Cathepsin B): > 10 µM | IC50 (Procathepsin L): > 10 µM

NC(=S)NN=C1c2cc([N+](=O)[O-])ccc2-c2ccc([N+](=O)[O-])cc21
IC50 (Cathepsin B): > 10 µM | IC50 (Procathepsin L): > 10 µM

NC(=S)N/N=C1\CCCSc2ccc([N+](=O)[O-])cc21
Ratio IC50 (Homo sapiens): > 15.2 | IC50 (Cathepsin B): > 10 µM | IC50 (Procathepsin L): 0.658 µM

NC(=S)N/N=C1\CCNc2c(Cc3ccccc3)cccc21
IC50 (Cathepsin B): > 10 µM | IC50 (Procathepsin L): > 10 µM

COc1ccc2c(c1)/C(=N/NC(N)=S)CCC2
IC50 (Cathepsin B): > 10 µM | IC50 (Procathepsin L): > 10 µM

COc1cccc2c1CCC/C2=N\NC(N)=S
IC50 (Cathepsin B): > 10 µM | IC50 (Procathepsin L): > 10 µM

N=C(N)N/N=C1\CCSc2ccc([N+](=O)[O-])cc21
IC50 (Cathepsin B): > 10 µM | IC50 (Procathepsin L): > 10 µM

COc1ccc2c(c1)CCC/C2=N\NC(N)=S
IC50 (Cathepsin B): > 10 µM | IC50 (Procathepsin L): > 10 µM

CN1CC/C(=N\NC(N)=S)c2cc(Br)ccc21
IC50 (Cathepsin B): > 10 µM | IC50 (Procathepsin L): > 10 µM

NC(=S)N/N=C1\CCS(=O)(=O)c2ccc(N)cc21
IC50 (Cathepsin B): > 10 µM | IC50 (Procathepsin L): > 10 µM

NC(=S)N/N=C1\CCCCc2ccccc21
IC50 (Cathepsin B): > 10 µM | IC50 (Procathepsin L): > 10 µM

NC(=S)N/N=C1\CCCSc2cc(F)c(F)cc21
IC50 (Cathepsin B): > 10 µM | IC50 (Procathepsin L): ≥ 10 µM

NC(=S)N/N=C1\CCNc2ccccc21
IC50 (Cathepsin B): > 10 µM | IC50 (Procathepsin L): > 10 µM

NC(=S)N/N=C1\CCc2ccccc2C1
IC50 (Cathepsin B): > 10 µM | IC50 (Procathepsin L): > 10 µM

NC(=S)N/N=C1\CC(c2ccccc2)Oc2ccccc21 (configuration not stated)
IC50 (Cathepsin B): > 10 µM | IC50 (Procathepsin L): > 10 µM

NC(=S)N/N=C1\CCCS(=O)(=O)c2cc(F)c(F)cc21
IC50 (Cathepsin B): > 10 µM | IC50 (Procathepsin L): > 10 µM

NC(=S)N/N=C1\CCNc2ccc(Br)cc21
Ratio IC50 (Homo sapiens): > 20 | IC50 (Cathepsin B): > 10 µM | IC50 (Procathepsin L): 0.164 µM

NC(=S)N/N=C1\CCCc2cc(N)ccc21
IC50 (Cathepsin B): > 10 µM | IC50 (Procathepsin L): > 10 µM

CC(=O)N1CC/C(=N\NC(N)=S)c2ccccc21
IC50 (Cathepsin B): > 10 µM | IC50 (Procathepsin L): > 10 µM

NC(=S)N/N=C1\CCNc2ccc([N+](=O)[O-])cc21
Ratio IC50 (Homo sapiens): > 20 | IC50 (Cathepsin B): > 10 µM | IC50 (Procathepsin L): 0.449 µM
